Calls of active or inactive are those of the source. No cut-off for these calls is given here.
What was measured:
[1] = system: MCF7; assay: Decrease in endogenous sphingosine level in human MCF7 cells at 10-50 uM after 24 hrs; format: functional, cell-based
Outline: (§1)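 MCF7 cells grown in RPMI 1640 with 10% FCS at 37 °C, 5% CO2. Seeded at ~50% density (1×10^6 cells), treated 24 h later with compounds in ethanol (0.1% final); controls got ethanol only. Cells washed in cold PBS and lipids extracted. Cer species and Sph quantified by HPLC-MS/MS (MRM, positive ion) against internal standards and calibration curves. Values given as pmol/nmol phospholipid and compared with ethanol controls.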

[2] = system: MCF7; assay: Increase in endogenous ceramide level in human MCF7 cells at 10 to 50 uM after 24 hrs; format: functional, cell-based
Outline: (§2)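 MCF7 cells grown in RPMI 1640 with 10% FCS at 37 °C in 5% CO2. Seeded near 50% density and treated 24 h later with compound in ethanol (0.1% final); controls got ethanol alone. Cells washed in cold PBS and extracted. Cer species, Sph and S1P measured by HPLC-MS/MS (C8 column, positive-ion MRM) against internal standards and calibration curves. Results given as pmol/nmol phospholipid phosphate, relative to ethanol controls.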

[3] = system: MCF7; assay: Increase in endogenous C24-ceramide level in human MCF7 cells upto 24 hrs; format: functional; outline: as §2
[4] = system: MCF7; assay: Increase in endogenous C14-ceramide level in human MCF7 cells after 24 hrs; format: functional; outline: as §1
[5] = system: MCF7; assay: Increase in endogenous C24:1-ceramide level in human MCF7 cells upto 24 hrs; format: functional; outline: as §2
[6] = system: MCF7; assay: Increase in endogenous C16-ceramide level in human MCF7 cells after 24 hrs; format: functional; outline: as §1
[7] = system: MCF7; assay: Increase in endogenous C24-ceramide level in human MCF7 cells at 10 uM upto 0.5 hrs; format: functional, cell-based; outline: as §1
[8] = system: MCF7; assay: Decrease in endogenous sphingosine level in human MCF7 cells at 10 uM upto 0.5 hrs; format: functional, cell-based; outline: as §1
[9] = system: MCF7; assay: Increase in endogenous C16-ceramide level in human MCF7 cells at 10 uM upto 0.5 hrs; format: functional, cell-based; outline: as §1
[10] = system: MCF7; assay: Increase in endogenous C16-ceramide level in human MCF7 cells upto 24 hrs; format: functional; outline: as §1
[11] = system: MCF7; assay: Increase in endogenous C24-ceramide level in human MCF7 cells after 24 hrs; format: functional; outline: as §1
[12] = system: MCF7; assay: Increase in endogenous sphingosine level in human MCF7 cells after 24 hrs; format: functional; outline: as §2
[13] = system: MCF7; assay: Increase in endogenous sphingosine-1-phosphate level in human MCF7 cells after 5 to 10 hrs; format: functional, cell-based; outline: as §2
[14] = system: MCF7; assay: (§3) Increase in endogenous C14-ceramide level in human MCF7 cells at 10 uM upto 24 hrs; format: functional; outline: as §1
[15] = system: MCF7; assay: Increase in endogenous C24:1-ceramide level in human MCF7 cells after 24 hrs; format: functional; outline: as §2
[16] = system: MCF7; assay: Increase in endogenous C24:1-ceramide level in human MCF7 cells at 10 uM upto 0.5 hrs; format: functional, cell-based; outline: as §2
[17] = system: MCF7; assay: Increase in endogenous C24-ceramide level in human MCF7 cells at 10 uM within 30 mins; format: functional, cell-based; outline: as §2
[18] = system: MCF7; assay: Decrease in endogenous C16-ceramide level in human MCF7 cells at 10 uM after 18 hrs; format: functional, cell-based; outline: as §1
[19] = system: MCF7; assay: Decrease in endogenous C24-ceramide level in human MCF7 cells upto 20 uM after 24 hrs; format: functional; design: scale not given: the % may be the effect or the level left; outline: as §1
[20] = system: MCF7; assay: Increase in endogenous ceramide level in human MCF7 cells at 50 uM after 24 hrs; format: functional; outline: as §2
[21] = system: MCF7; assay: Decrease in endogenous C24-ceramide level in human MCF7 cells at 10 uM after 18 hrs; format: functional, cell-based; outline: as §1
[22] = system: MCF7; assay: Decrease in endogenous sphingosine level in human MCF7 cells at 5 uM after 24 hrs; design: scale not given: the % may be the effect or the level left
[23] = system: MCF7; assay: Increase in endogenous C24-ceramide level in human MCF7 cells at 10 uM upto 2.5 hrs; format: functional, cell-based; outline: as §1
[24] = system: MCF7; assay: Decrease in endogenous sphingosine level in human MCF7 cells at 50 uM after 24 hrs; format: functional; design: scale not given: the % may be the effect or the level left; outline: as §1
[25] = system: MCF7; assay: Increase in endogenous C16-ceramide level in human MCF7 cells at 10 uM within 30 mins; format: functional, cell-based; outline: as §1
[26] = system: MCF7; assay: Decrease in endogenous C24:1-ceramide level in human MCF7 cells upto 20 uM after 24 hrs; format: functional; design: scale not given: the % may be the effect or the level left; outline: as §1
[27] = system: MCF7; assay: Decrease in endogenous sphingosine level in human MCF7 cells at 20 uM after 24 hrs; format: functional, cell-based; outline: as §1
[28] = system: MCF7; assay: Decrease in endogenous ceramide level in human MCF7 cells at 10 uM after 24 hrs; format: functional; design: scale not given: the % may be the effect or the level left; outline: as §1
[29] = system: MCF7; assay: Decrease in endogenous C24:1-ceramide level in human MCF7 cells at 10 uM upto 2.5 hrs; format: functional, cell-based; outline: as §1
[30] = system: MCF7; assay: Increase in endogenous sphingosine level in human MCF7 cells at 10 uM within 30 mins; format: functional; outline: as §2
[31] = system: MCF7; assay: Increase in endogenous C24:1-ceramide level in human MCF7 cells at >30 uM after 24 hrs; format: functional, cell-based; outline: as §2
[32] = system: MCF7; assay: Increase in endogenous C24:1-ceramide level in human MCF7 cells at 10 uM within 30 mins; format: functional, cell-based; outline: as §2
[33] = system: MCF7; assay: Decrease in endogenous sphingosine level in human MCF7 cells at 10 uM upto 2.5 hrs; format: functional, cell-based; outline: as §1
[34] = system: MCF7; assay: Increase in endogenous C16-ceramide level in human MCF7 cells at >25 uM after 24 hrs; format: functional, cell-based; outline: as §1
[35] = system: MCF7; assay: Growth inhibition of human MCF7 cells after 48 hrs; format: functional, cell-based
[36] = system: MCF7; assay: Inhibition of acid ceramidase in human MCF7 cells assessed as enzyme degradation at 10 uM after 5 hrs; format: cell-based
[37] = system: MCF7; assay: as §3; format: functional, cell-based; outline: as §1
[38] = system: MCF7; assay: Increase in endogenous C14-ceramide level in human MCF7 cells at 10 uM after 24 hrs; format: functional; outline: as §1
[39] = system: MCF7; assay: Decrease in endogenous C24:1-ceramide level in human MCF7 cells at 10 uM after 24 hrs; format: functional; outline: as §1
[40] = system: MCF7; assay: Decrease in endogenous C24-ceramide level in human MCF7 cells at 10 uM after 24 hrs; format: functional; outline: as §1
[41] = system: MCF7; assay: Increase in endogenous C16-ceramide level in human MCF7 cells at 10 uM after 24 hrs; format: functional, cell-based; outline: as §1
[42] = system: MCF7; assay: Decrease in endogenous sphingosine level in human MCF7 cells at 1 uM after 24 hrs; format: functional; outline: as §1
[43] = system: MCF7; assay: Decrease in endogenous sphingosine level in human MCF7 cells at 10 uM upto 24 hrs; format: functional, cell-based; outline: as §1
[44] = system: MCF7; assay: Increase in endogenous sphingosine level in human MCF7 cells at 10 uM after 1 to 2.5 hrs; format: functional, cell-based; outline: as §2
[45] = system: MCF7; assay: Increase in endogenous sphingosine level in human MCF7 cells at 10 uM after 24 hrs; format: functional; outline: as §2
[46] = system: MCF7; assay: Increase in endogenous C24:1-ceramide level in human MCF7 cells at 10 uM after 1 to 2.5 hrs; format: functional, cell-based; outline: as §2
[47] = system: MCF7; assay: Decrease in endogenous sphingosine level in human MCF7 cells at 50 uM after 24 hrs; design: scale not given: the % may be the effect or the level left
[48] = system: MCF7; assay: Increase in endogenous C16-ceramide level in human MCF7 cells at 50 uM after 24 hrs; format: functional; outline: as §1
[49] = system: MCF7; assay: Increase in endogenous C24-ceramide level in human MCF7 cells at 10 uM after 1 to 2.5 hrs; format: functional, cell-based; outline: as §1
[50] = system: MCF7; assay: Decrease in endogenous sphingosine level in human MCF7 cells upto 10 uM after 48 hrs; format: functional; design: scale not given: the % may be the effect or the level left; outline: as §1
[51] = system: MCF7; assay: Increase in endogenous sphingosine level in human MCF7 cells upto 10 uM after 24 hrs; format: functional, cell-based; outline: as §2

CCCCCCCCCCCCCC(=O)N[C@@H](C)[C@@H](O)c1ccccc1
Activity [1]: inactive
Activity [2]: inactive

O=C(CCCCCCCCCCCCCCC[n+]1ccccc1)N[C@H](CO)[C@H](O)c1ccc([N+](=O)[O-])cc1.[Br-]
Activity [3]: 130%
Activity [4]: 800%
Activity [5]: 260%
Activity [6]: 800%
Activity [7]: Active
Activity [8]: Active
Activity [9]: Active
Activity [10]: 820%
Activity [11]: 140%
Activity [12]: 350%
Activity [13]: Active
Activity [14]: 760%
Activity [15]: 270%
Activity [16]: Active

CCCCCCCCCCCCNC(=O)N[C@H](CO)[C@H](O)c1ccc([N+](=O)[O-])cc1
Activity [17]: Active
Activity [18]: Active
Activity [19]: 80%
Activity [20]: 170%
Activity [21]: Active
Activity [22]: 80%
Activity [23]: Active
Activity [24]: 45%
Activity [25]: Active
Activity [26]: 80%
Activity [27]: Active
Activity [28]: 90%
Activity [29]: Active
Activity [30]: Active
Activity [31]: Active
Activity [32]: Active
Activity [33]: Active
Activity [34]: Active
Activity [35]: Active

CCCCCCCCCCCCCCN[C@H](CO)[C@H](O)c1ccc([N+](=O)[O-])cc1.Cl
Activity [36]: Active
Activity [37]: Active
Activity [38]: 850%
Activity [39]: Active
Activity [40]: Active
Activity [41]: Active
Activity [42]: Active
Activity [43]: Active

CCCCCCCCCCCCNC(=O)N[C@H](C)[C@@H](O)c1ccccc1
Activity [20]: 180%
Activity [44]: Active
Activity [45]: 140%
Activity [46]: Active
Activity [47]: 25%
Activity [48]: Active
Activity [49]: Active
Activity [50]: 25%
Activity [51]: Active
Activity [35]: Active
